Measurements published in ChEMBL document CHEMBL1129379, “Heterocyclic ureas: inhibitors of acyl-CoA:cholesterol O-acyltransferase as hypocholesterolemic agents” (J Med Chem, 1996).

Experiments:
[1] = target: O-acyltransferase (Oryctolagus cuniculus, UniProt G1SFD9); experiment: Acyl coenzyme A:cholesterol acyltransferase 1 inhibition in vitro measured in rabbit intestinal microsomes; design: species or system Intestine
[2] = system: Canis familiaris; experiment: Percent change in plasma cholesterol in dog at 3 mg/kg; format: functional, Canis lupus familiaris
In short: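 Cholesterol-fed female Beagle dogs given bulk drug in capsules before meals, daily for 1 week, at 3 mg/kg po. Plasma total cholesterol compared before and after treatment as percent change; paired two-tailed t-test, n = 6.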

[3] = system: Rattus norvegicus; experiment: Percent change in plasma TC in the chronic C-fed rat model of pre-established hypercholesterolemia. Dose at 10 mg/kg; format: functional
In short: (§1)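 Chronic rat model of pre-established hypercholesterolemia: 1 week on high-cholesterol diet, then compound dosed orally once daily for 1 week. Plasma total cholesterol, HDL-C and non-HDL-C expressed as percent change versus control; p < 0.05 flagged.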

[4] = target: T1, Sterol O-acyltransferase 1 (Rattus norvegicus) (UniProt O70536); experiment: Percent change in plasma TC in the chronic C-fed rat model of pre-established hypercholesterolemia. Dose at 30 mg/kg; format: functional, organism-based; design: dose 30 mg/kg; in short: as §1
T1 sequence (whole entry): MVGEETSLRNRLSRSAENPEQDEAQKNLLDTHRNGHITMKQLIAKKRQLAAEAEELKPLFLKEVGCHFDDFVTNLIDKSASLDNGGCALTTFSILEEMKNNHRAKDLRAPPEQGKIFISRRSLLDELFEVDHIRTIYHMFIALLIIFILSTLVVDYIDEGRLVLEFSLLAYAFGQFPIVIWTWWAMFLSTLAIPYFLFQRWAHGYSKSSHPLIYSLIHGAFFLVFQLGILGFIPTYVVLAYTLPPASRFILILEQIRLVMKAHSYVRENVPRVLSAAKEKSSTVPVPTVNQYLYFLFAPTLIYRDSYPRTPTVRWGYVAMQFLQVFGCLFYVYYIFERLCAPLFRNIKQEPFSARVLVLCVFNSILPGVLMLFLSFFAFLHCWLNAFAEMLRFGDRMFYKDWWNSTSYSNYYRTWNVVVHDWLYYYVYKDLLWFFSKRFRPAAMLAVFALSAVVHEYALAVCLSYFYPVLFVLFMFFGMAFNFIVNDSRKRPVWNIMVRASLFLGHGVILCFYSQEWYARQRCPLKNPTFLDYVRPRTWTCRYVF

[5] = system: Rattus norvegicus; experiment: Percent change in plasma TC in the chronic C-fed rat model of pre-established hypercholesterolemia. Dose at 3 mg/kg; format: functional; in short: as §1
[6] = target: T1, Sterol O-acyltransferase 1 (Rattus norvegicus); experiment: Percent change in plasma total cholesterol in an acute cholesterol-fed rat model of hypercholesterolemia, dose at 3 mg/kg; format: functional, organism-based; design: dose 3 mg/kg
[7] = target: T1, Sterol O-acyltransferase 1 (Rattus norvegicus); experiment: Percent change in plasma total cholesterol in an acute cholesterol-fed rat model of hypercholesterolemia, dose at 30 mg/kg; format: functional, organism-based; design: dose 30 mg/kg
[8] = system: Rattus norvegicus; experiment: Percent change in HDL-CDose at 10 mg/kg; format: functional; in short: as §1
[9] = system: Rattus norvegicus; experiment: Percent change in HDL-CDose at 30 mg/kg; format: functional; in short: as §1
[10] = system: Rattus norvegicus; experiment: Percent change in HDL-CDose at 3 mg/kg; format: functional; in short: as §1
[11] = system: Rattus norvegicus; experiment: Percent change in non-HDL-C Dose at 10 mg/kg; format: functional; in short: as §1
[12] = system: Rattus norvegicus; experiment: Percent change in non-HDL-C Dose at 30 mg/kg; format: functional; in short: as §1
[13] = system: Rattus norvegicus; experiment: Percent change in non-HDL-C Dose at 3 mg/kg; format: functional; in short: as §1

- IC50 [1]: 12 nM
- Delta TC [4]: -61%
- Delta TC [6]: -56%
- Delta TC [7]: -65%
SMILES: CCCCCCCCCCCCCCN1NN=C(NC(=O)Nc2c(C(C)C)cccc2C(C)C)N1
- Delta plasma cholesterol [2]: -22%
- Delta TC [3]: -53%
- Delta TC [5]: -43%
- Delta HDL-C [8]: 87%
- Delta HDL-C [9]: 93%
- Delta HDL-C [10]: 47%
- Non-HDL-C [11]: -61%
- Non-HDL-C [12]: -68%
- Non-HDL-C [13]: -48%
